The values that follow come from ChEMBL document CHEMBL4392846, “Identification and design of novel small molecule inhibitors against MERS-CoV papain-like protease via high-throughput screening and molecular modeling” (Bioorg Med Chem, 2019).

The target in test [1] is T1, Replicase polyprotein 1ab (Middle East respiratory syndrome-related coronavirus (isolate UnitedKingdom/H123990006/2012) (Betacoronavirus England 1) (Humancoronavirus EMC), UniProt K9N7C7). Kind of test: (§1) Inhibition of MERS-CoV papain-like protease using Z-Arg-Leu-Arg-Gly-Gly-AMC as substrate preincubated for 5 mins followed by substrate addition and measured for 10 mins by fluorescence assay.
T1 sequence (K9N7C7 854-2740 limits assumed): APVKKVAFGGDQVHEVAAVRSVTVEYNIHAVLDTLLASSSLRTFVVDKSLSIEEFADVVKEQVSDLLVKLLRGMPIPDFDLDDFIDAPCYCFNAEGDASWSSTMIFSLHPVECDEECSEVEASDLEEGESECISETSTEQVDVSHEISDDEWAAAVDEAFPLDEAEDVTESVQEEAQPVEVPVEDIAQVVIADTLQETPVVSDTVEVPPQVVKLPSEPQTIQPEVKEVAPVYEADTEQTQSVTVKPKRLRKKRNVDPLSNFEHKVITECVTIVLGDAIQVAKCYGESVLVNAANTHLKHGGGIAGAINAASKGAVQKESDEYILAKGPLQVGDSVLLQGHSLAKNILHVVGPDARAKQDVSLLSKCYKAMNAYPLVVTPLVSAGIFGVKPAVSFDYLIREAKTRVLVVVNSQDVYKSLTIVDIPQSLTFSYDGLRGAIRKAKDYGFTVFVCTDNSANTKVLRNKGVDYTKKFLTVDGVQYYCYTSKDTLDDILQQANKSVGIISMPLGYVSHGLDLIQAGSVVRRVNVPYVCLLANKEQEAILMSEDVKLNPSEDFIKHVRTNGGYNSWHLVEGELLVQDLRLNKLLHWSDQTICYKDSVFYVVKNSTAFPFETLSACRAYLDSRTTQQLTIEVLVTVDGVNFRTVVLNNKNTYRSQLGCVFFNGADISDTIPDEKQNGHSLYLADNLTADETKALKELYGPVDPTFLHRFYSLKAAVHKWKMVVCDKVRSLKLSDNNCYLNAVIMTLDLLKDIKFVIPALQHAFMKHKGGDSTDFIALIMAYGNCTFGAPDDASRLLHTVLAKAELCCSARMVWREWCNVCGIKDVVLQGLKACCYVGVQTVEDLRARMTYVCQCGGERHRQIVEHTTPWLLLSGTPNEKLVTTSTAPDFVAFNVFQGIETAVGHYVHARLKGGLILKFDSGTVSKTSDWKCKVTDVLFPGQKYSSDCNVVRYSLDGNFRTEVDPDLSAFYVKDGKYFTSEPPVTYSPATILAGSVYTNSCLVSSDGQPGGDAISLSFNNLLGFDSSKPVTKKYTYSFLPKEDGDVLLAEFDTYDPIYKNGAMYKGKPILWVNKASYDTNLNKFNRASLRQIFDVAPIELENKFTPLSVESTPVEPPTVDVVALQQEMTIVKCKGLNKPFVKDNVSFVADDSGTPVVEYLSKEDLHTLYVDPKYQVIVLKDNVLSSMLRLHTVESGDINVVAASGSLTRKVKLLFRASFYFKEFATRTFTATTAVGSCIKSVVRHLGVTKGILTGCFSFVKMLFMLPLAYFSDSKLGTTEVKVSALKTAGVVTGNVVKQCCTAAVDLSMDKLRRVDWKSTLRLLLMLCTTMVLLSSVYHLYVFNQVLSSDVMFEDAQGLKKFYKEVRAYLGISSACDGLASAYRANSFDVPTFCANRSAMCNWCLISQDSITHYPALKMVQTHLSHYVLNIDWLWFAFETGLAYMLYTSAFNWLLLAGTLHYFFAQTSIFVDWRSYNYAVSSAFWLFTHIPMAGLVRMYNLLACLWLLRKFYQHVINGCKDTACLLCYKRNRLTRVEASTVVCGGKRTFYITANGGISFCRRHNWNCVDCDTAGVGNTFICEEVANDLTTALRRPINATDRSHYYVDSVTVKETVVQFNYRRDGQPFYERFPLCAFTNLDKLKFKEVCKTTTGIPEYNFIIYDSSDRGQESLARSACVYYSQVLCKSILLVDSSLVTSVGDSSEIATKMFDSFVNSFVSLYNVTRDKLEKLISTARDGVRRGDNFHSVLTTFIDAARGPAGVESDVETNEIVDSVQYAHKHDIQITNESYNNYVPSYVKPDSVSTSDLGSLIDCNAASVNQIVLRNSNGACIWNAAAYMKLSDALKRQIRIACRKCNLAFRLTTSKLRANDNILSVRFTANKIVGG

Test [2] has as its target T1, Replicase polyprotein 1ab. Kind of test: Binding affinity to MERS-CoV papain-like protease by SPR analysis. The method, boiled down:
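SPR on Biacore T200. Enzyme at 50 µg/mL in 10 mM sodium acetate pH 5.5 amine-coupled to CM5 chip (~10,000 RU); blank flow cells as reference. Compounds 0-50 µM (2-fold series) in PBSP + 0.5 mM TCEP, 2% DMSO, 30 µL/min, 25°C; double-referenced. KD from steady-state responses fit to rectangular hyperbola; rate constants from global 1:1 Langmuir fit.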
A general note: In SPR one partner is held on a chip, and binding of the other changes the refractive index at the surface.

For test [3], the target named is Replicase polyprotein 1ab (Middle East respiratory syndrome-related coronavirus (isolate UnitedKingdom/H123990006/2012) (Betacoronavirus England 1) (Humancoronavirus EMC)) (UniProt K9N7C7). The description is as §1. Also on record: concentration or dose not given beside the values.
Target sequence in this assay (K9N7C7 854-2740 limits assumed): as above
For test [4], the target named is T1, Replicase polyprotein 1ab. Description: Competitive-inhibition of MERS-CoV papain-like protease using varying levels of Z-Arg-Leu-Arg-Gly-Gly-AMC as substrate by Dixon-plot analysis.
Test [5] has as its target Replicase polyprotein 1ab (Middle East respiratory syndrome-related coronavirus (isolate UnitedKingdom/H123990006/2012) (Betacoronavirus England 1) (Humancoronavirus EMC)) (UniProt K9N7C7). Kind of test: Inhibition of MERS-CoV papain-like protease at 50 uM using Z-Arg-Leu-Arg-Gly-Gly-AMC as substrate preincubated for 5 mins followed by substrate addition and measured for 10 mins by fluorescence assay relative to control. The method, boiled down: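 Confirmation retest run by hand in triplicate at room temperature. Buffer: 50 mM HEPES pH 7.5, 0.01% Triton X-100, 0.1 mg/mL BSA, 2 mM DTT. Enzyme and compound preincubated 5 min, then Z-RLRGG-AMC added to 50 µM final. AMC fluorescence (ex 360/em 450 nm) followed continuously; percent inhibition calculated against DMSO control.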

Test [6] has the same target. Kind of test: Binding affinity to 15N-labelled His-tagged Apo-MRES-CoV papain-like protease by TROSY [1H-15N] spectroscopy.
Test [7] has the same target. Description: Reversible inhibition of MERS-CoV papain-like protease assessed as recovery of enzyme activity at 125 times IC50 using Z-Arg-Leu-Arg-Gly-Gly-AMC as substrate incubated for 1 hr followed by 2-fold dilution and measured by fluorescence assay. In outline:
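Dilution method: 4 µM enzyme incubated with compound for 1 h at room temperature in HEPES pH 7.5 assay buffer (2 mM DTT, 0.1 mg/ml BSA, 0.01% Triton X-100). DMSO-only enzyme served as control. Both samples diluted 2-fold, then seven further 2-fold dilutions. Activity read at each step with the continuous Z-RLRGG-AMC fluorescence assay.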

Test [8] shares this target. Kind of test: Binding affinity to MERS-CoV papain-like protease in presence of Z-Arg-Leu-Arg-Gly-Gly-AMC by SPR analysis. The method, boiled down:
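MERS-CoV PLpro was amine-coupled to a CM5 chip (~10,000 RU), with unmodified reference cells. Compounds (0-50 µM, 2-fold series) were injected with 500 µM Z-RLRGG-AMC substrate present, in PBSP + 0.5 mM TCEP + 2% DMSO at 30 µL/min and 25°C. Data were double-referenced, and KD came from a steady-state hyperbolic fit.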

The source made the active and inactive calls. The calls are words filed in the database; no cut-off is given here.

For orientation: IC50 means the midpoint of a concentration-inhibition curve. Molecule `O=[N+]([O-])c1ccc(Cl)c2nonc12` displayed an IC50 in test [1] of 141 µM.

A word on the Kd: it is the concentration at which binding is half-saturated. `O=C(O)c1cc(/N=N/c2ccc(S(=O)(=O)Nc3ccccn3)cc2)ccc1O` [SULFASALAZINE] registered a Kd in test [2] of 7.6 to 112 µM.

In turn, `COCC(=O)/C=C1\Sc2ccccc2N1C` gave a dissociation constant (Kd) in test [2] of 7.6 to 112 µM.

`Nc1ccc([N+](=O)[O-])cn1`: the IC50 in test [1] was determined as 137 µM.

For orientation: inhibition means the drop in the measured response relative to a control, in per cent. For the molecule `Nc1ccc(S(=O)(=O)N2CC(=O)NC(=O)C2)cc1`, in test [3], the inhibition was 16%.

With `Cc1ccc(S(=O)(=O)n2c(C)cc(C)nc2=O)cc1`, the inhibition in test [3] was 11%.

In test [3], `CC(=O)Nc1ccc(S(=O)(=O)n2c(C)cc(C)nc2=O)cc1` registered an inhibition of 2%.

For the molecule `O=C(O)c1cc(/C=C/c2ccc(N3CCOCC3)cc2)nc2ccccc12`, in test [2], the equilibrium dissociation constant (Kd) was 7.6 to 112 µM.

As a reminder, the Ki is the equilibrium dissociation constant of an inhibitor or competing ligand from its target. Take `Cc1cc(C)n(S(=O)(=O)c2ccc(N)cc2)c(=O)n1`: the Kd in test [2] fell in the range of 7.6 to 9.3 µM. Also, the affinity in test [4], expressed as Ki, was 36.6 µM. Moreover, the inhibition in test [5] is greater than 50%; in test [3] it was 73%. The outcome in test [6] was Active. Further, the inhibition entry in test [7] is “Active”. Further, in test [1], the midpoint of inhibition, the IC50, lay at 20 µM.

`O=C(NC1=CC=CC2C(=O)C=C(c3nn[nH]n3)OC12)c1ccc(OCCCCc2ccccc2)cc1` (configuration not stated) gave an inhibition in test [5] greater than 50%. The outcome in test [8] was inactive.

Take `O=Cc1ccc(O)c(O)c1` [PROTOCATECHUALDEHYDE]: the half-maximal inhibitory concentration (IC50) in test [1] is 239 µM.

For `O=[N+]([O-])c1ccc(O)c(O)c1` [4-Nitrocatechol], in test [1], the midpoint of inhibition, the IC50, lay at 145 µM.

`Cc1ccc(C)c(CSc2nc(C3CCCCC3)c(C#N)c(=O)[nH]2)c1` had an equilibrium dissociation constant (Kd) in test [2] of 7.6 to 112 µM.

Turning to `CC1CCCC(C)N1S(=O)(=O)c1ccc(N)cc1` (configuration not stated), the inhibition in test [3] came to 7%.

For the molecule `Cn1c(=O)c2c(nc(NN=C3C(=O)NC(=O)NC3=O)n2C)n(C)c1=O`, in test [2], the Kd fell in the range of 7.6 to 112 µM.
